Test results as given in ChEMBL document CHEMBL4017519, “Development of (4-Cyanophenyl)glycine Derivatives as Reversible Inhibitors of Lysine Specific Demethylase 1” (J Med Chem, 2017).
Active and inactive are the calls of the source. The rule behind the calls is not given here.

Legend:
[1] = biological target: T1, Lysine-specific histone demethylase 1A (Homo sapiens, UniProt O60341); assay: Binding affinity to LSD1 (unknown origin) by SPR analysis
[2] = biological target: T1, Lysine-specific histone demethylase 1A; assay: Inhibition of N-terminal truncated human LSD1 (151 to 852 residues) expressed in Escherichia coli after 30 mins using histone H3(1-21)K4(Me1) biotin peptide as substrate by TR-FRET assay
Homo sapiens = species on record: Homo sapiens; assay: Selectivity ratio of IC50 for human ERG to IC50 for N-terminal truncated human LSD1 (151 to 852 residues) expressed in Escherichia coli
[3] = biological target: Voltage-gated inwardly rectifying potassium channel KCNH2 (Homo sapiens, UniProt Q12809); assay: Inhibition of human hERG by patch clamp method
MV4-11 = assay: Anticlonogenic activity against human MV4-11 cells at 10 uM after 7 days; assay type: functional, cell-based
Liver = assay: Intrinsic clearance in mouse liver microsomes assessed per […]; assay type: ADME, microsome
THP-1 [4] = assay: Anticlonogenic activity against human THP1 cells at 10 uM after 7 days; assay type: functional, cell-based
[5] = Half life in mouse liver microsomes; assay type: ADME, microsome
THP-1 [6] = assay: Induction of apoptosis in human THP1 cells at 10 uM after 4 days by Annexin V-perCP EF710/7AAD double staining based FACS analysis; assay type: functional, cell-based
In short: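 THP-1 cells in liquid culture with 10 μM compound or vehicle for 4 days, then stained with an Annexin V/7-AAD kit per manufacturer and analysed by flow cytometry. Early apoptotic = Annexin V-pos/7-AAD-neg; apoptotic = Annexin V-pos/7-AAD-pos. One-way ANOVA with Dunnett's tests.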

[7] = Apparent permeability across apical to basolateral side in human Caco2 cells; assay type: ADME, cell-based; conditions: Caco-2
[8] = biological target: T1, Lysine-specific histone demethylase 1A; assay: Inhibition of LSD1 in human THP1 cells assessed as induction of CD86 expression after 48 hrs by flow cytometric analysis; assay type: cell-based
[9] = Efflux ratio of apparent permeability in human Caco2 cells; assay type: ADME, cell-based; conditions: Caco-2
[10] = biological target: T1, Lysine-specific histone demethylase 1A; assay: Inhibition of LSD1 in human THP1 cells assessed as induction of CD86 expression at 50 uM after 48 hrs by flow cytometric analysis; assay type: cell-based
In short: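 THP-1 AML cells grown in RPMI with 10% FBS and 2 mM L-glutamine, exposed to compound or DMSO vehicle at 50 μM for 48 h at 1×10^5 cells/ml. Cells were pelleted and stained with CD86-PerCP EF710 antibody in phenol red-free RPMI with 5 mM EDTA and 2% BSA for 10 min at 4 °C, then washed and analysed by flow cytometry.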

[11] = biological target: T1, Lysine-specific histone demethylase 1A; assay: Competitive binding affinity to LSD1 (unknown origin) in presence of tranylcypromine

Chain of Voltage-gated inwardly rectifying potassium channel KCNH2 (Q12809 whole entry): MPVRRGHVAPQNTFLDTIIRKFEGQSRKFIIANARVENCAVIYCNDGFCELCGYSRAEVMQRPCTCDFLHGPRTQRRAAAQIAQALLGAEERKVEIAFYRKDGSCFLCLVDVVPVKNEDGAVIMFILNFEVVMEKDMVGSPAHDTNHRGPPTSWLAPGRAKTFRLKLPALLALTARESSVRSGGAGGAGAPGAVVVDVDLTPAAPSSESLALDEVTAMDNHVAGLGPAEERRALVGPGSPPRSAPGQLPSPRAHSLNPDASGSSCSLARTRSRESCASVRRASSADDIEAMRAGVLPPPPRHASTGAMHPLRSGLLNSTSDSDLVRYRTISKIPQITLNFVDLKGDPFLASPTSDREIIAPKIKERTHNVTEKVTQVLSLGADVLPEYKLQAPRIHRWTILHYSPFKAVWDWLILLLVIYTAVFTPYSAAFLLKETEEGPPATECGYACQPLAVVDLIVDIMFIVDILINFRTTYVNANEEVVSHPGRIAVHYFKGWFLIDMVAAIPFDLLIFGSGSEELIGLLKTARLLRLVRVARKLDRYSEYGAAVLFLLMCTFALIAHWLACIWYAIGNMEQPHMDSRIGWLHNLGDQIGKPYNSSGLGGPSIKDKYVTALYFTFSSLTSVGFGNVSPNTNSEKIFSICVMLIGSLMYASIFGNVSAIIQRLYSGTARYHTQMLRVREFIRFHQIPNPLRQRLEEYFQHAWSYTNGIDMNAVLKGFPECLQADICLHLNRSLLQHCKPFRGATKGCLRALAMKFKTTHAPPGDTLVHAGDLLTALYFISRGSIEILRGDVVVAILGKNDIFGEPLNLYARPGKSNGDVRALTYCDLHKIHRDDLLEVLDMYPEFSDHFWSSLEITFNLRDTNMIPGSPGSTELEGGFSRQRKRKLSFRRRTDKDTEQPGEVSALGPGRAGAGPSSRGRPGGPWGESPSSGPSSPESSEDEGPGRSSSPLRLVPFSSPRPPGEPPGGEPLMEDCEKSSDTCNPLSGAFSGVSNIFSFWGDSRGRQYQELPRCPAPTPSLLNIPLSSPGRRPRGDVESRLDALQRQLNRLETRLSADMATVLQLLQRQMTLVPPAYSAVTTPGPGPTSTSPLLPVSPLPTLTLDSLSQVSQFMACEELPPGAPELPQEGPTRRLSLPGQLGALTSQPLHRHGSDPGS

| Kd [1] [µM] | IC50 [2] [µM] | Compound | further results |
| --- | --- | --- | --- |
| 2.9 | 12.6 | Cc1ccc(S(=O)(=O)N(CC(=O)N2CCC(N(C)C)CC2)c2ccc(C#N)cc2)cc1 | – |
| 0.032 | 0.083 | COc1ccc(CN(CC(=O)N2CCC3(CC2)CNC3)c2ccc(C#N)cc2)cc1F | Ratio IC50 (Homo sapiens): 30; IC50 [3]: 20.1 µM; Activity (MV4-11): Active; CLint (Liver): < 1 µL/min; Activity (THP-1 [4]): Active; half-life [5]: > 16.7 h; Activity (THP-1 [6]): Active; Papp A→B [7]: 0.09 ×10⁻⁶ cm/s; EC50 [8]: 0.67 µM; efflux ratio [9]: 58 |
| 0.19 | 0.81 | COc1ccc(CN(CC(=O)N2CCC(N)CC2)c2ccc(C#N)cc2)cc1F | CLint (Liver): 3.6 µL/min; half-life [5]: 6.42 h; Papp A→B [7]: 0.44 ×10⁻⁶ cm/s |
| 0.11 | 0.29 | Cc1ccc(CN(CC(=O)N2CCC(CN)CC2)c2ccc(C#N)cc2)cc1 | – |
| 0.058 | 0.21 | COc1ccc(CN(CC(=O)N2CCC(CN)CC2)c2ccc(C#N)cc2)cc1F | IC50 [3]: 12.4 µM; CLint (Liver): 4.5 µL/min; half-life [5]: 5.08 h; Papp A→B [7]: 0.26 ×10⁻⁶ cm/s; EC50 [8]: 4.1 µM; efflux ratio [9]: 58 |
| 2.4 | 5.2 | CC(=O)N1CCc2cc(S(=O)(=O)N(CC(=O)N3CCC[C@@H](N)C3)c3ccc(C#N)cc3)ccc21 | – |
| – | 40 | COc1cc(NS(=O)(=O)c2ccccc2)ccc1-n1nc(C)cc1C | – |
| 9.6 | 30 | Cn1cc2cc(N(CC(=O)N3CCC[C@@H](N)C3)S(=O)(=O)c3ccc(C#N)cc3)ccc2n1 | – |
| 2.4 | 13.1 | Cc1ccc(S(=O)(=O)N(CC(=O)N2C[C@@H]3C[C@H]2CN3)c2ccc(C#N)cc2)cc1 | – |
| > 100 | > 30 | COc1cc(N(CC(=O)N2CCC(N)CC2)S(=O)(=O)c2ccc3c(c2)CCN3C(C)=O)ccc1-n1nc(C)cc1C | – |
| 0.46 | 1.3 | N#Cc1ccc(N(CC(=O)N2CCC(CN)CC2)Cc2ccc(F)cc2)cc1 | – |
| 1.9 | 5.5 | N#Cc1ccc(N(CC(=O)N2CCC(N)CC2)Cc2ccc(C#N)c(F)c2)cc1 | – |
| 2.6 | 7.6 | Cc1ccc(S(=O)(=O)N(CC(=O)N2CCC(N)CC2)c2ccc(C#N)cc2)cc1 | – |
| 4.7 | 22.7 | Cc1ccc(S(=O)(=O)N(CC(=O)N2CC[C@H](N)C2)c2ccc(C#N)cc2)cc1 | – |
| 9.5 | – | CC(=O)Nc1ccc(S(=O)(=O)Nc2ccc(C#N)cc2)cc1 | – |
| > 100 | 1.6 | COc1cc(NS(=O)(=O)c2ccc3c(c2)CCN3C(C)=O)ccc1-n1nc(C)cc1C | – |
| 0.42 | 1 | N#Cc1ccc(N(CC(=O)N2CCC(CN)CC2)Cc2cccc(C(N)=O)c2)cc1 | – |

| Kd [1] [µM] | IC50 [2] [µM] | Compound | further results |
| --- | --- | --- | --- |
| 1.1 | 4.1 | N#Cc1ccc(N(CC(=O)N2CCC(N)CC2)Cc2ccccc2)cc1 | – |
| 6.5 | 15.6 | Cc1ccc(S(=O)(=O)N(CC(=O)NC2CCNCC2)c2ccc(C#N)cc2)cc1 | – |
| 0.49 | 0.83 | N#Cc1ccc(N(CC(=O)N2CCC(CN)CC2)Cc2ccc(C(N)=O)cc2)cc1 | – |
| – | 0.43 | COc1cc(NS(=O)(=O)c2ccc3c(c2)cc(C)c(=O)n3C)ccc1-n1nc(C)cc1C | inhibition [10]: inactive; Activity [11]: inactive |
| 0.23 | 0.99 | COc1ccc(CN(CC(=O)N2CCC(F)(CN)CC2)c2ccc(C#N)cc2)cc1F | – |
| 2.5 | 5.2 | Cc1ccc(S(=O)(=O)N(CC(=O)N2CCC(C)(N)CC2)c2ccc(C#N)cc2)cc1 | – |
| 10.3 | 24.3 | Cc1ccc(S(=O)(=O)N(CC(=O)N2CCC[C@H](N)C2)c2ccc(C#N)cc2)cc1 | – |
| 0.14 | 0.62 | Cn1ncc2cc(CN(CC(=O)N3CCC(N)CC3)c3ccc(C#N)cc3)ccc21 | – |
| 0.43 | 1.3 | Cc1ccc(CN(CC(=O)N2CCC(N)CC2)c2ccc(C#N)cc2)cc1 | – |
| 0.009 | – | Cc1ccc(-c2ncc(OC[C@H]3CCNC3)cc2-c2ccc(C#N)cc2)cc1 | IC50 [3]: 3.2 µM; Activity (MV4-11): Active; CLint (Liver): 3.43 µL/min; Activity (THP-1 [4]): Active; half-life [5]: 6.73 h; Activity (THP-1 [6]): Active; Papp A→B [7]: 5.6 ×10⁻⁶ cm/s; EC50 [8]: 0.3 µM |
| 2.9 | 7.5 | CNC1CCN(C(=O)CN(c2ccc(C#N)cc2)S(=O)(=O)c2ccc(C)cc2)CC1 | – |
| 3.2 | 16.4 | Cc1ccc(S(=O)(=O)N(CC(=O)N2CC[C@@H](N)C2)c2ccc(C#N)cc2)cc1 | – |
| 90 | > 150 | Cc1ccc(S(=O)(=O)N(CC(=O)Nc2cccnc2)c2ccc(C#N)cc2)cc1 | – |
| 1.8 | 4.4 | CC(=O)N1CCc2cc(S(=O)(=O)N(CC(=O)N3CCC(N)CC3)c3ccc(C#N)cc3)ccc21 | – |
| 0.29 | 0.4 | N#Cc1ccc(N(CC(=O)N2CCC(CN)CC2)Cc2ccc(Cl)cc2)cc1 | – |
| 4.5 | 13.9 | Cc1ccc(S(=O)(=O)N(CC(=O)N2CCC[C@@H](N)C2)c2ccc(C#N)cc2)cc1 | – |

| Compound | Kd [1] [µM] | IC50 [2] [µM] | further results |
| --- | --- | --- | --- |
| Cc1ccc(S(=O)(=O)N(CC(=O)N[C@@H]2CN3CCC2CC3)c2ccc(C#N)cc2)cc1 | 3.5 | 14.2 | – |
| Cc1ccc(S(=O)(=O)N(CC(=O)N[C@H]2CN3CCC2CC3)c2ccc(C#N)cc2)cc1 | 3.6 | 11.9 | – |
